ChEMBL document CHEMBL1821556, “Structure-activity relationships of antitubercular nitroimidazoles. 3. Exploration of the linker and lipophilic tail of ((s)-2-nitro-6,7-dihydro-5H-imidazo[2,1-b][1,3]oxazin-6-yl)-(4-trifluoromethoxybenzyl)amine (6-amino PA-824)” (J Med Chem, 2011)

How the values were obtained:
[1] = substrate: COc1cc(CO[C@@H]2COc3nc([N+](=O)[O-])cn3C2)ccc1OC(F)(F)F; test: (§1) Ratio of Kcat to Km for Mycobacterium tuberculosis deazaflavin-dependent nitroreductase
Outline: (§2)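 Each compound was tested as a substrate of Mtb deazaflavin-dependent nitroreductase (Ddn). kcat/KM was derived from the kinetics of reduced F420 reoxidation. Assays were repeated in two independent laboratories until concordant, and values are averages of multiple measurements.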

[2] = substrate: O=[N+]([O-])c1cn2c(n1)OC[C@@H](NC(CCO)c1ccc(OC(F)(F)F)cc1)C2; test: as §1; outline: as §2
[3] = substrate: O=CN(Cc1ccc(OC(F)(F)F)cc1)[C@@H]1COc2nc([N+](=O)[O-])cn2C1; test: as §1; outline: as §2
[4] = substrate: O=[N+]([O-])c1cn2c(n1)OC[C@@H](NCc1ccc(OC(F)(F)F)cc1F)C2; test: as §1; outline: as §2
[5] = substrate: O=[N+]([O-])c1cn2c(n1)OC[C@@H](NCc1ccc(OC(F)(F)F)c(Oc3ccccc3)c1)C2; test: as §1; outline: as §2
[6] = substrate: O=[N+]([O-])c1cn2c(n1)OC[C@@H](NCc1ccc(OC(F)(F)F)cc1OC1CC1)C2; test: as §1; outline: as §2
[7] = substrate: O=[N+]([O-])c1cn2c(n1)OC[C@@H](NCc1ccc(OC(F)(F)F)cc1)C2; test: as §1; outline: as §2
[8] = substrate: O=[N+]([O-])c1cn2c(n1)OC[C@@H](NCc1ccc(OC(F)(F)F)cc1Oc1ccccc1)C2; test: as §1; outline: as §2
[9] = substrate: COc1cc(CN[C@@H]2COc3nc([N+](=O)[O-])cn3C2)ccc1OC(F)(F)F; test: as §1; outline: as §2
[10] = substrate: O=[N+]([O-])c1cn2c(n1)OC[C@@H](OCc1ccc(OC(F)(F)F)c(O)c1)C2; test: as §1; outline: as §2
[11] = substrate: O=[N+]([O-])c1cn2c(n1)OC[C@@H](NCc1ccc(OC(F)(F)F)c(O)c1)C2; test: as §1; outline: as §2
[12] = substrate: CCNC(=O)N(Cc1ccc(OC(F)(F)F)cc1)[C@@H]1COc2nc([N+](=O)[O-])cn2C1; test: as §1; outline: as §2
[13] = substrate: CN1CCN(c2cc(CN[C@@H]3COc4nc([N+](=O)[O-])cn4C3)ccc2OC(F)(F)F)CC1; test: as §1; outline: as §2
[14] = substrate: O=[N+]([O-])c1cn2c(n1)OC[C@@H](NCc1ccc(OC(F)(F)F)cc1N1CCOCC1)C2; test: as §1; outline: as §2
[15] = substrate: O=[N+]([O-])c1cn2c(n1)OC[C@@H](NC(c1ccc(OC(F)(F)F)cc1)c1ncc[nH]1)C2; test: as §1; outline: as §2
[16] = substrate: CCC(N[C@@H]1COc2nc([N+](=O)[O-])cn2C1)c1ccc(OC(F)(F)F)cc1; test: as §1; outline: as §2
[17] = substrate: O=[N+]([O-])c1cn2c(n1)OC[C@@H](NCc1ccc(OC(F)(F)F)cc1Cl)C2; test: as §1; outline: as §2
[18] = substrate: O=C(c1cccc(Cl)c1)N(Cc1ccc(OC(F)(F)F)cc1)[C@@H]1COc2nc([N+](=O)[O-])cn2C1; test: as §1; outline: as §2
[19] = substrate: O=[N+]([O-])c1cn2c(n1)OC[C@@H](NCc1ccc(OC(F)(F)F)c(Cl)c1)C2; test: as §1; outline: as §2
[20] = substrate: O=C(c1ccc(Cl)cc1)N(Cc1ccc(OC(F)(F)F)cc1)[C@@H]1COc2nc([N+](=O)[O-])cn2C1; test: as §1; outline: as §2
[21] = substrate: O=[N+]([O-])c1cn2c(n1)OC[C@@H](NCc1ccc(OC(F)(F)F)cc1N1CCCCC1)C2; test: as §1; outline: as §2
[22] = substrate: COc1cc(OC(F)(F)F)ccc1CN[C@@H]1COc2nc([N+](=O)[O-])cn2C1; test: as §1; outline: as §2
[23] = substrate: CCCN(Cc1ccc(OC(F)(F)F)cc1)[C@@H]1COc2nc([N+](=O)[O-])cn2C1; test: as §1; outline: as §2
[24] = substrate: NC(=O)C(N[C@@H]1COc2nc([N+](=O)[O-])cn2C1)c1ccc(OC(F)(F)F)cc1; test: as §1; outline: as §2
[25] = substrate: CC(C)N(Cc1ccc(OC(F)(F)F)cc1)[C@@H]1COc2nc([N+](=O)[O-])cn2C1; test: as §1; outline: as §2
[26] = substrate: O=[N+]([O-])c1cn2c(n1)OC[C@@H](NCc1ccc(OC(F)(F)F)cc1OCc1ccccc1)C2; test: as §1; outline: as §2
[27] = substrate: CCCCC(N[C@@H]1COc2nc([N+](=O)[O-])cn2C1)c1ccc(OC(F)(F)F)cc1; test: as §1; outline: as §2
[28] = substrate: O=C(c1ccccc1Cl)N(Cc1ccc(OC(F)(F)F)cc1)[C@@H]1COc2nc([N+](=O)[O-])cn2C1; test: as §1; outline: as §2
[29] = substrate: COC(=O)c1cc(CN[C@@H]2COc3nc([N+](=O)[O-])cn3C2)ccc1OC(F)(F)F; test: as §1; outline: as §2
[30] = substrate: O=[N+]([O-])c1cn2c(n1)OC[C@@H](NCc1ccc(OC(F)(F)F)cc1OCC1CC1)C2; test: as §1; outline: as §2
[31] = substrate: CCCC(N[C@@H]1COc2nc([N+](=O)[O-])cn2C1)c1ccc(OC(F)(F)F)cc1; test: as §1; outline: as §2
[32] = substrate: O=[N+]([O-])c1cn2c(n1)OC[C@@H](OCc1ccc(OC(F)(F)F)c(F)c1)C2; test: as §1; outline: as §2
[33] = substrate: CC(N[C@@H]1COc2nc([N+](=O)[O-])cn2C1)c1ccc(OC(F)(F)F)cc1; test: as §1; outline: as §2
[34] = substrate: O=C(c1ccccc1)N(Cc1ccc(OC(F)(F)F)cc1)[C@@H]1COc2nc([N+](=O)[O-])cn2C1; test: as §1; outline: as §2
[35] = substrate: O=[N+]([O-])c1cn2c(n1)OC[C@@H](NCc1ccc(OC(F)(F)F)c(F)c1)C2; test: as §1; outline: as §2
[36] = substrate: O=[N+]([O-])c1cn2c(n1)OC[C@@H](NCc1ccc(OC(F)(F)F)cc1Br)C2; test: as §1; outline: as §2
[37] = substrate: O=[N+]([O-])c1cn2c(n1)OC[C@@H](NC(CO)c1ccc(OC(F)(F)F)cc1)C2; test: as §1; outline: as §2
[38] = substrate: O=[N+]([O-])c1cn2c(n1)OC[C@@H](NC(c1ccc(OC(F)(F)F)cc1)c1ncco1)C2; test: as §1; outline: as §2
[39] = substrate: CC(=O)N(Cc1ccc(OC(F)(F)F)cc1)[C@@H]1COc2nc([N+](=O)[O-])cn2C1; test: as §1; outline: as §2
[40] = substrate: O=[N+]([O-])c1cn2c(n1)OC[C@@H](NCc1ccc(OC(F)(F)F)c(N3CCOCC3)c1)C2; test: as §1; outline: as §2
[41] = substrate: CN(Cc1ccc(OC(F)(F)F)cc1)[C@@H]1COc2nc([N+](=O)[O-])cn2C1; test: as §1; outline: as §2
[42] = substrate: O=[N+]([O-])c1cn2c(n1)OC[C@@H](OCc1ccc(OC(F)(F)F)cc1)C2; test: as §1; outline: as §2
[43] = substrate: O=[N+]([O-])c1cn2c(n1)OC[C@@H](NCc1ccc(OC(F)(F)F)cc1O)C2; test: as §1; outline: as §2
[44] = substrate: CN1CCN(c2cc(OC(F)(F)F)ccc2CN[C@@H]2COc3nc([N+](=O)[O-])cn3C2)CC1; test: as §1; outline: as §2

B1: Deazaflavin-dependent nitroreductase (Mycobacterium tuberculosis), P9WP15 (protein)
chain: MPKSPPRFLNSPLSDFFIKWMSRINTWMYRRNDGEGLGGTFQKIPVALLTTTGRKTGQPRVNPLYFLRDGGRVIVAASKGGAEKNPMWYLNLKANPKVQVQIKKEVLDLTARDATDEERAEYWPQLVTMYPSYQDYQSWTDRTIPIVVCEP
- kcat/Km [1]: 0.24
- kcat/Km [2]: 0.21
- kcat/Km [3]: 0.07
- kcat/Km [4]: 0.2
- kcat/Km [5]: 0.13
- kcat/Km [6]: 0.31
- kcat/Km [7]: 0.17
- kcat/Km [8]: 0.42
- kcat/Km [9]: 0.19
- kcat/Km [10]: 0.14
- kcat/Km [11]: 0.13
- kcat/Km [12]: 0
- kcat/Km [13]: 0.16
- kcat/Km [14]: 0.19
- kcat/Km [15]: 0.17
- kcat/Km [16]: 0.14
- kcat/Km [17]: 0.27
- kcat/Km [18]: 0.25
- kcat/Km [19]: 0.31
- kcat/Km [20]: 0.37
- kcat/Km [21]: 0.42
- kcat/Km [22]: 0.15
- kcat/Km [23]: 0.32
- kcat/Km [24]: 0.12
- kcat/Km [25]: 0.04
- kcat/Km [26]: 0.31
- kcat/Km [27]: 0.4
- kcat/Km [28]: 0.13
- kcat/Km [29]: 0.17
- kcat/Km [30]: 0.37
- kcat/Km [31]: 0.31
- kcat/Km [32]: 0.33
- kcat/Km [33]: 0.09
- kcat/Km [34]: 0.16
- kcat/Km [35]: 0.21
- kcat/Km [36]: 0.25
- kcat/Km [37]: 0.15
- kcat/Km [38]: 0.2
- kcat/Km [39]: 0.02
- kcat/Km [40]: 0.1
- kcat/Km [41]: 0.25
- kcat/Km [42]: 0.15
- kcat/Km [43]: 0.18
- kcat/Km [44]: 0.17
